Measured values taken from ChEMBL document CHEMBL2150936, “Anticancer activity of small amphipathic β²,²-amino acid derivatives” (Eur J Med Chem, 2012).

Legend:
UACC-62 = assay: Cytotoxicity against human UACC62 cells after 4 hrs by MTT assay; type: functional, cell-based; conditions: UACC-62, 4 h
SK-MEL-28 = assay: Cytotoxicity against human SK-MEL-28 cells after 4 hrs by MTT assay; type: functional, cell-based; conditions: SK-MEL-28, 4 h
OVCAR-3 = assay: Cytotoxicity against human OVCAR3 cells after 4 hrs by MTT assay; type: functional, cell-based; conditions: OVCAR-3, 4 h
HCT-15 = assay: Cytotoxicity against human HCT15 cells after 4 hrs by MTT assay; type: functional, cell-based; conditions: HCT-15, 4 h
DU-145 = assay: Cytotoxicity against human DU145 cells after 4 hrs by MTT assay; type: functional, cell-based; conditions: DU-145, 4 h
LOX IMVI = assay: Cytotoxicity against human LOXIMVI cells after 4 hrs by MTT assay; type: functional, cell-based
UO-31 = assay: Cytotoxicity against human UO31 cells after 4 hrs by MTT assay; type: functional, cell-based; conditions: UO-31, 4 h
NCI-H322M = assay: Cytotoxicity against human NCI-H322M cells after 4 hrs by MTT assay; type: functional, cell-based
EKVX = assay: Cytotoxicity against human EKVX cells after 4 hrs by MTT assay; type: functional, cell-based
HT-29 = assay: Cytotoxicity against human HT-29 cells after 4 hrs by MTT assay; type: functional, cell-based; conditions: HT-29, 4 h
A498 = assay: Cytotoxicity against human A498 cells after 4 hrs by MTT assay; type: functional, cell-based; conditions: A498, 4 h
NCI/ADR-RES = assay: Cytotoxicity against human NCI/ADR-RES cells after 4 hrs by MTT assay; type: functional, cell-based
OVCAR-8 = assay: Cytotoxicity against human OVCAR8 cells after 4 hrs by MTT assay; type: functional, cell-based; conditions: OVCAR-8, 4 h
HOP-62 = assay: Cytotoxicity against human HOP62 cells after 4 hrs by MTT assay; type: functional, cell-based; conditions: HOP-62, 4 h
IGROV-1 = assay: Cytotoxicity against human IGROV1 cells after 4 hrs by MTT assay; type: functional, cell-based; conditions: IGROV-1, 4 h
ACHN = assay: Cytotoxicity against human ACHN cells after 4 hrs by MTT assay; type: functional, cell-based
TK-10 = assay: Cytotoxicity against human TK10 cells after 4 hrs by MTT assay; type: functional, cell-based; conditions: TK-10, 4 h
NCI-H522 = assay: Cytotoxicity against human NCI-H522 cells after 4 hrs by MTT assay; type: functional, cell-based; conditions: NCI-H522, 4 h
Ramos [1] = assay: Selectivity index, ratio of EC50 for human RBC to IC50 for human Ramos cells; type: functional
Summary of the method: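 Ramos IC50 came from a 4 h MTT assay: cells at 4 × 10^5 cells/ml in serum-free RPMI-1640, compounds added at once, 37 °C, 2 h MTT, read at 590 nm. RBC EC50 came from hemoglobin release at 405 nm: 1% v/v washed human erythrocytes in PBS, 1 h at 37 °C, Triton X-100 reference. SI = RBC EC50 / Ramos IC50.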

NCI-H226 = assay: Cytotoxicity against human NCI-H226 cells after 4 hrs by MTT assay; type: functional, cell-based; conditions: NCI-H226, 4 h
786-0 = assay: Cytotoxicity against human 786-0 cells after 4 hrs by MTT assay; type: functional, cell-based; conditions: 786-0, 4 h
MOLT-4 = assay: Cytotoxicity against human MOLT4 cells after 4 hrs by MTT assay; type: functional, cell-based; conditions: MOLT-4, 4 h
MDA-MB-231 = assay: Cytotoxicity against human MDA-MB-231 cells after 4 hrs by MTT assay; type: functional, cell-based; conditions: MDA-MB-231, 4 h
MCF7 = assay: Cytotoxicity against human MCF7 cells after 4 hrs by MTT assay; type: functional, cell-based; conditions: MCF7, 4 h
SK-MEL-2 = assay: Cytotoxicity against human SK-MEL-2 cells after 4 hrs by MTT assay; type: functional, cell-based; conditions: SK-MEL-2, 4 h
K562 = assay: Cytotoxicity against human K562 cells after 4 hrs by MTT assay; type: functional, cell-based; conditions: K562, 4 h
PC-3 = assay: Cytotoxicity against human PC3 cells after 4 hrs by MTT assay; type: functional, cell-based; conditions: PC-3, 4 h
SK-MEL-5 = assay: Cytotoxicity against human SK-MEL-5 cells after 4 hrs by MTT assay; type: functional, cell-based; conditions: SK-MEL-5, 4 h
OVCAR-4 = assay: Cytotoxicity against human OVCAR4 cells after 4 hrs by MTT assay; type: functional, cell-based; conditions: OVCAR-4, 4 h
Malme-3M = assay: Cytotoxicity against human MALME-3M cells after 4 hrs by MTT assay; type: functional, cell-based
Ramos [2] = assay: Selectivity index, ratio of EC50 for human MRC5 cells to IC50 for human Ramos cells; type: functional
Summary of the method: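 Ramos cells were seeded at 4 × 10^5 cells/ml in serum-free RPMI-1640, and compounds in RPMI-1640 were added at once. MRC-5 fibroblasts were seeded at 1 × 10^5 cells/ml in MEM with 10% FBS, grown overnight, and the medium was then replaced with compound. Both were incubated 4 h at 37 °C, 5% CO2, then given MTT for 2 h. Formazan was dissolved in acidic isopropanol and read at 590 nm. Survival was expressed relative to the untreated medium control. SI = MRC-5 EC50 / Ramos IC50.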

[3] = read-out: LC50 (the source's name)

`NCCNC(=O)C(CN)(Cc1ccc2ccccc2c1)Cc1ccc2ccccc2c1` was tested, and the IC50 (UACC-62) was 3.31 µM, the TGI (UACC-62) was 3.31 µM and the CC50 (UACC-62; [3]) was 5.75 µM. For the same compound, the IC50 (SK-MEL-28) was 3.47 µM, the TGI (SK-MEL-28) was 3.47 µM and the CC50 (SK-MEL-28; [3]) was 5.89 µM. It also gave an IC50 (OVCAR-3) of 2.82 µM, a TGI (OVCAR-3) of 2.88 µM and a CC50 (OVCAR-3; [3]) of 5.62 µM. For the same compound, the IC50 (HCT-15) was 0.79 µM, the TGI (HCT-15) was 1.91 µM and the CC50 (HCT-15; [3]) was 5.01 µM. It also gave an IC50 (DU-145) of 2.57 µM, a TGI (DU-145) of 2.82 µM and a CC50 (DU-145; [3]) of 5.37 µM. The IC50 (LOX IMVI) was 0.62 µM, the TGI (LOX IMVI) was 1.7 µM and the CC50 (LOX IMVI; [3]) was 4.37 µM. The IC50 (UO-31) was 2.95 µM, the TGI (UO-31) was 2.95 µM and the CC50 (UO-31; [3]) was 6.03 µM. For the same compound, the IC50 (NCI-H322M) was 3.09 µM, the TGI (NCI-H322M) was 2.88 µM and the CC50 (NCI-H322M; [3]) was 5.89 µM. The IC50 (EKVX) was 2.69 µM, the TGI (EKVX) was 2.88 µM and the CC50 (EKVX; [3]) was 6.17 µM. The IC50 (HT-29) was 0.41 µM, the TGI (HT-29) was 1.02 µM and the CC50 (HT-29; [3]) was 4.07 µM. The IC50 (A498) was 2.82 µM, the TGI (A498) was 2.34 µM and the CC50 (A498; [3]) was 5.01 µM. The IC50 (NCI/ADR-RES) was 3.16 µM, the TGI (NCI/ADR-RES) was 3.31 µM and the CC50 (NCI/ADR-RES; [3]) was 6.46 µM. It also gave an IC50 (OVCAR-8) of 3.39 µM, a TGI (OVCAR-8) of 3.72 µM and a CC50 (OVCAR-8; [3]) of 7.24 µM. It also gave an IC50 (HOP-62) of 2.82 µM, a TGI (HOP-62) of 2.88 µM and a CC50 (HOP-62; [3]) of 5.62 µM. It also gave an IC50 (IGROV-1) of 3.16 µM, a TGI (IGROV-1) of 3.24 µM and a CC50 (IGROV-1; [3]) of 7.24 µM. For the same compound, the IC50 (ACHN) was 2.75 µM, the TGI (ACHN) was 2.88 µM and the CC50 (ACHN; [3]) was 5.5 µM. The IC50 (TK-10) was 3.09 µM, the TGI (TK-10) was 3.16 µM and the CC50 (TK-10; [3]) was 6.03 µM. The IC50 (NCI-H522) was 3.09 µM, the TGI (NCI-H522) was 3.24 µM and the CC50 (NCI-H522; [3]) was 6.46 µM. The “Selectivity Index” value (Ramos [1]) was 112, the IC50 (NCI-H226) was 3.31 µM and the TGI (NCI-H226) was 3.39 µM. The CC50 (NCI-H226; [3]) was 7.24 µM, the IC50 (786-0) was 3.16 µM and the TGI (786-0) was 3.31 µM. It also gave a CC50 (786-0; [3]) of 6.31 µM, an IC50 (MOLT-4) of 1.41 µM and a TGI (MOLT-4) of 2.69 µM. It also gave an IC50 (MDA-MB-231) of 3.02 µM, a TGI (MDA-MB-231) of 3.09 µM and a CC50 (MDA-MB-231; [3]) of 6.03 µM. It also gave an IC50 (MCF7) of 1.35 µM, a TGI (MCF7) of 2.24 µM and a CC50 (MCF7; [3]) of 5.5 µM. The IC50 (SK-MEL-2) was 3.63 µM, the TGI (SK-MEL-2) was 3.63 µM and the CC50 (SK-MEL-2; [3]) was 6.92 µM. For the same compound, the IC50 (K562) was 0.32 µM, the TGI (K562) was 0.62 µM and the IC50 (PC-3) was 3.09 µM. The TGI (PC-3) was 3.31 µM, the CC50 (PC-3; [3]) was 6.61 µM and the IC50 (SK-MEL-5) was 2.82 µM. It also gave a TGI (SK-MEL-5) of 3.02 µM, a CC50 (SK-MEL-5; [3]) of 5.62 µM and an IC50 (OVCAR-4) of 2.82 µM. It also gave a TGI (OVCAR-4) of 2.82 µM, a CC50 (OVCAR-4; [3]) of 5.37 µM and an IC50 (Malme-3M) of 3.89 µM. For the same compound, the TGI (Malme-3M) was 3.8 µM, the CC50 (Malme-3M; [3]) was 7.24 µM and the “Selectivity Index” value (Ramos [2]) was 5.4.
